# Jurkat NFkB inh = inhibitors of induced NF-kB luciferase reporter, primary screen, TCR NF-kB activation inhibitor project, cell-based, luminescence, uHTS. hit rate 0.53% among 330,000. Jurkat, PMA/ionomycin-induced NF-kB luciferase reporter. inhibition, % at 4 µM; in the data active = inhibition above about 50%
# Lipid droplet = inhibitors of hepatocyte lipid droplet formation, primary screen, imaging, high-throughput imaging, BODIPY stain; AML12 mouse hepatocytes, oleate lipid droplets; inhibition, % at 6.5 µM; AID 1656, 2009; hit rate 0.4% among 240,000;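 active = lipid droplet intensity inhibited by at least 50%, with more than 500 cells counted; inconclusive = wells with under 300 cells, treated as cytotoxic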
#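 Test system: AML12 hepatocytes (mouse); reagent: oleate loading, 100 µM; dosing: one dose, 6.5 µM compound; incubation: overnight exposure; signal: fluorescence imaging, 20x objective, two fields per well; read-out basis: % inhibition of corrected integrated BODIPY droplet signal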
# aSyn 5UTR inh = MLPCN primary screen, SNCA 5' untranslated region; alpha-synuclein 5'UTR reporter, inhibitor activity; inhibition, % (tested at 7.5 µM); hit rate 0.82% among 300,000; AID 1813, 2009; in the data active = inhibition above about 60%; inconclusive = no clear call, values can overlap the other calls;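 also: H4 neuroglioblastoma cells stably carrying SNCA 5'UTR luciferase fusion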
# APP transl inh = inhibitors of APP translation via 5'UTR reporter, primary screen, APP 5'UTR luciferase, SH-SY5Y cells. inhibition, % at 2 µM. hit rate 0.82% among 190,000. SH-SY5Y APP 5'UTR-luciferase reporter, luminescence;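 active = inhibition above a set limit, derived from the sample mean plus 3 SD, cut at about 45% in these data; inconclusive = one replicate passes the limit while the other fails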
# TAG inh = inhibitors of triacylglycerol accumulation, primary screen, cell-based, uHTS, fluorescence, H9c2; H9c2 cells, Nile Red lipid (TAG) fluorescence; cells loaded with 200 µM oleic acid; inhibition, % at 12.5 µM; hit rate 0.66% among 230,000;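 active = pattern-corrected inhibition of lipid staining of at least 50% with the nuclear-stain viability signal not falling by more than 50%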
# 697 NFkB inh = inhibitors of PMA/ionomycin-induced NF-kB reporter, 697 cells, primary screen, B-cell NF-kB inhibitor project, cell-based, luminescence, uHTS; 697 B-cell NF-kB luciferase reporter, 16 h; inhibition, % at 4 µM; hit rate 0.33% among 330,000; AID 435022, 2010; in the data active = inhibition above about 35%
# 697 NFkB conf = PMA/ionomycin-induced NF-kB reporter inhibitors, 697 retest, confirmation, B-cell NF-kB inhibitor project, cell-based, luminescence, single concentration | 697 B-cell NF-kB luciferase, 16 h | inhibition, % at 4 µM | shares compounds with 697 NFkB inh | AID 449746, 2010 | hit rate 35% among 2,000; in the data active = inhibition mostly above about 28%, no sharp cut-off; inactive = mostly below about 22%
# A number is an active result; . = inactive; ? = inconclusive; / = no result given. Shown are actives, neighbours in structure and some others; about 1.9% of the full set was active somewhere.
SMILES,Jurkat NFkB inh,Lipid droplet,aSyn 5UTR inh,APP transl inh,TAG inh,697 NFkB inh,697 NFkB conf
CCOC(=O)c1c(N)sc(C(=O)Nc2ccc3c(c2)OCO3)c1C,.,.,.,.,.,.,.
Cc1ccc(NC(=O)C2CCC(CNc3c(N4CCC(C)CC4)c(=O)c3=O)CC2)cc1F (stereo unspecified),.,.,?,/,.,47,33
O=C(NCCC1CCCCN1S(=O)(=O)c1ccc(Cl)cc1)C(=O)NCc1ccncc1 (stereo unspecified),.,/,61.8,/,.,45.2,42.9
O=C(Nc1nnc(SCc2ccc(F)cc2)s1)c1cccnc1Cl,.,.,.,.,.,.,/
COc1cc(C2NC(=O)NC(C)=C2C(=O)OC(C)(C)C)ccc1OCC(=O)O (stereo unspecified),.,.,.,.,/,40,.
O=C(Nc1nc2c(Br)cc(Br)cc2c(=O)s1)c1ccco1,.,.,.,/,.,36,37
Cc1nc2cc(-c3ccccc3)nn2c(C)c1CCC(=O)NC(C)c1ccc2c(c1)OCCO2 (stereo unspecified),.,.,.,.,.,35.0,.
O=C(C[C@H]1C(=O)N(Cc2ccccc2)C[C@@H]1c1ccc(Br)cc1)Nc1ccc(Br)cc1,/,/,/,/,.,/,/
Cc1cc(C(=O)Cn2nnc3ccccc3c2=O)c(C)n1-c1ccccc1F,.,.,?,.,.,.,.
Cc1ccc(NC(=O)c2sc3ccccc3c2Cl)nc1,.,/,.,.,/,.,.
COc1cccc(OC)c1C(=O)Nc1cc(Cl)ccc1N1CCOCC1,.,.,.,.,/,39,.
CC(C)NC(=O)c1ccc2c(=O)n(CC3CCCO3)c(=S)[nH]c2c1 (stereo unspecified),.,.,.,.,.,35.6,.
CC(=O)N=c1sccn1CC(=O)c1ccc([N+](=O)[O-])cc1,.,/,.,.,/,36,.
COc1cccc(-n2cc(CNC(=O)C3CCC(=O)N(C4CC4)C3)cn2)c1 (stereo unspecified),.,.,.,/,/,.,/
Cc1ccc(C)c(CN2C(=O)c3ccccc3S(=O)c3ccc(C(=O)N4CCN(c5ccccn5)CC4)cc32)c1 (stereo unspecified),.,.,.,.,.,.,.
CCOC(=O)c1sc(NC(=O)Nc2cccc(Cl)c2)cc1C,.,.,.,.,/,.,/
Cn1c(C(=O)NCc2cccs2)cc2oc3ccccc3c21,.,.,.,.,/,.,.
COCCNC(=O)/C(C#N)=C/c1ccc(-c2ccc(OC)cc2[N+](=O)[O-])o1,.,/,.,.,.,35,.
O=C(Nc1ccc(/C=C/c2nc3ccccc3o2)cc1)c1cccc(C(F)(F)F)c1,.,/,.,.,/,.,.
O=C(Nc1ccc(Cl)c(S(=O)(=O)N2CCOCC2)c1)c1cn2ccccc2n1,.,.,.,.,.,.,/
Nc1ccn([C@@H]2O[C@H](CNCc3cnc(N4CCOCC4)nc3)[C@@H](O)[C@H]2O)c(=O)n1,/,/,/,/,.,/,/
CCOc1ccc(OCc2cccc(C(=O)N/N=C/c3cccnc3)c2)cc1,.,.,87.0,.,/,66.8,51.8
O=C(COC(=O)c1cccc(S(=O)(=O)N2CCOCC2)c1)NCCc1ccccc1,.,.,.,/,.,.,/
CC(=O)Nc1ccc(C23CC4CC(CC(C4)C2)C3)cc1,.,.,.,/,/,.,/

# Screens deposited in PubChem BioAssay by several laboratories.
